Screening data (PubChem BioAssay)
APJ agonist – activates the human apelin receptor APJ; 0.11% of 330,000 active; AID 2520; CHO-K1 APJ PathHunter beta-arrestin, luminescence; 0% DMSO wells, 100% apelin; activation, % at 20 µM;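 active means activation more than six SD over the plate average, tested at 20 µM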;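 further: 0% = DMSO alone and 100% = apelin-13 at 10 nM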
Target sequence (P35414 whole entry, looked up): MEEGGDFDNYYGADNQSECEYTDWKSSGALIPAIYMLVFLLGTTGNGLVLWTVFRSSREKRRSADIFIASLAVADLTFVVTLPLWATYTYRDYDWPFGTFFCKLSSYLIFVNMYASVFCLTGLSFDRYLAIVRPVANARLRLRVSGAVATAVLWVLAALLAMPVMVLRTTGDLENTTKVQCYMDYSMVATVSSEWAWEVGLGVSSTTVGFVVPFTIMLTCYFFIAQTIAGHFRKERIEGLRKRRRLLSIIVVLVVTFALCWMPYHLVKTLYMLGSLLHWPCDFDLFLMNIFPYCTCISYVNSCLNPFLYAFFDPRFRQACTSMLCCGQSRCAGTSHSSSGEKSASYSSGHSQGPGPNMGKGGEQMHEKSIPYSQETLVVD
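Material: engineered CHO-K1 APJ arrestin reporter cells; amount: 1000 CHO-K1 reporter cells seeded per well; incubation: compound stimulation 90 min at 25 °C, detection 60 min; signal: luminescent beta-gal fragment complementation, chemiluminescent substrate; read-out basis: APJ agonist activity; controls: DMSO-only wells as negative, 10 nM Apelin-13 as positive control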
CCR6 antag – blocks CCL20-driven beta-arrestin recruitment at human CCR6; P51684; CHO-K1 CCR6 PathHunter beta-arrestin, luminescence, CCL20-stimulated; inhibition, % at 20 µM; 0.49% of 340,000 active; AID 493098;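 active means compounds whose inhibition of the agonist-driven luminescence signal at 20 µM reaches about 50%, limit read from the data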;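 further: cells stimulated with CCL20 at 14 nM final; plate controls were DMSO with CCL20 for no effect and DMSO without agonist for full effect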
APJ antag – antagonists of human APJ apelin receptor. P35414. CHO-K1 APJ beta-arrestin complementation, luminescence. inhibition, % at 20 µM. 0.32% of 330,000 active;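 active means inhibition above about 40% at 20 µM, limit read from the data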;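 further: cells challenged with 10 nM apelin-13 agonist together with compound; plate controls were apelin-13 plus DMSO wells for no effect and DMSO wells lacking apelin-13 for full effect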
EBI2 antag – blocks human EBI2 receptor beta-arrestin signaling | 0.81% of 360,000 active | inhibition, % at 5 µM | EBI2 beta-arrestin recruitment, luminescence, 7a,25-OHC stimulated; in the data active means inhibition above about 38%;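 further: enzyme fragment complementation signal reports receptor beta-arrestin coupling in cells; 0% = agonist plus DMSO wells and 100% = wells without agonist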
HTR2A ag – agonists of mouse serotonin 5-HT2A receptor (HTR2A); AID 624169; CHO-K1 mHTR2A beta-arrestin complementation, luminescence; percent of 30 µM serotonin response; activation, % at 7.6 µM; 0.66% of 360,000 active;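 active means activation above a run cutoff, the mean activation of all tested compounds plus 3 SD, cut at about 14% in these data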;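 further: 0% = plate median of compound wells and 100% = 30 µM serotonin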
CXCR6 block – blocks human CXCR6 beta-arrestin recruitment | inhibition, % at 20 µM | AID 602244 | 0.36% of 360,000 active | CHO-K1 PathHunter CXCR6 beta-arrestin, luminescence; in the data active means inhibition above about 34%, passing the limit was not always enough;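 further: antagonist mode with CXCL16 agonist at 10 nM final; 0% = 10 nM CXCL16 with DMSO and 100% = unstimulated wells without agonist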
* hit, by the source's call; nt = no result shown. This is a sample that favours compounds with a hit; in the whole collection about 2.2% have one here.

SMILES | APJ agonist | CCR6 antag | APJ antag | EBI2 antag | HTR2A ag | CXCR6 block
COc1ccc(CCc2nnc(NS(C)(=O)=O)s2)cc1 | -1 | 2 | -7 | 3 | -1 | 1
CC1(C)CC(=O)C2=C(C1)OC1=C(C(=O)CC(C)(C)C1)C2c1ccc(O)c([N+](=O)[O-])c1 | -6 | 22 | 24 | -3 | -2 | 15
S=C1SC2(CCCCCC2)NC2=C1CCCCC2 | nt | nt | nt | -10 | 2 | 2
O=C1NC[C@H](CCCCN2C[C@H](Cc3ccccc3)N(CCc3ccc(O)cc3)C(=O)C2=O)N(CC2CCCCC2)C1=O | nt | nt | nt | -8 | 2 | -3
C[C@H](CO)N1C[C@H](C)[C@@H](CN(C)Cc2ccccc2)OCc2cnnn2CCCC1=O | nt | nt | nt | 3 | 6 | 1
Cc1ccc(OCCn2c(NC(=O)c3ccco3)nc3ccccc32)cc1 | -1 | 29 | 13 | 0 | 0 | 39*
COc1ccc(-c2nc3c(c(SCC(=O)N4CCOCC4)n2)COC(C)(C)C3)cc1 | -1 | 11 | 10 | 3 | 3 | 3
CCC(=O)NC1=C(Cl)C(=O)C(NC(=O)CC)=C(Cl)C1=O | 6 | nt | -26 | -16 | 12 | 84*
O=C(O)CCCN1C(=O)/C(=C\c2ccc(-c3nc4ccccc4s3)o2)SC1=S | -6 | 24 | 11 | 31 | -1 | 43*
CNC(=S)N/N=C1\C(=O)c2cccc3cccc1c23 | -5 | 52* | 39 | 17 | 10 | 37
CC(C)(C)c1nnc(NS(=O)(=O)c2cc(Cl)ccc2Cl)s1 | 1 | -12 | -7 | 7 | 3 | 0
COc1cc(CNC[C@H]2O[C@@H](n3ccc(N)nc3=O)[C@H](O)[C@@H]2O)ccc1OCc1ccc(C)cc1 | nt | nt | nt | -4 | -4 | 5
O=S(=O)(Nc1cccc2ncccc12)c1cccs1 | -14 | 88* | 88* | 60* | -12 | 79*
COc1ccc(NC(=O)/C(Cl)=C(/Cl)S(=O)(=O)Cc2ccc(C)cc2)cn1 | nt | 57* | nt | 70* | -7 | 48*
COc1ccc(S(=O)(=O)N2CCCCCC2)cc1NC(=O)c1ccccc1 | -4 | 15 | 7 | -5 | 0 | 3
Cc1cnc(C)c(Nc2nc(C(N)Cc3ccc(Cl)cc3)cs2)n1 (centres undefined) | nt | nt | nt | -1 | 1 | -25
S=C(Nc1ccccc1)Nc1ccc2cn[nH]c2c1 | 2 | -8 | -2 | 3 | -2 | -8
Cc1cc2oc(=O)cc(Cn3ncc(Cl)c(Cl)c3=O)c2cc1Cl | -1 | 20 | 24 | 50* | 3 | 31
Cc1ccc(C(=O)NC(=S)Nc2cccc3c(C)cc(C)nc23)cc1 | -1 | 51* | 1 | 34 | 2 | 20
O=c1[nH][nH]c2c1[C@H](C1CCCC1)O[C@H](CCc1ccccc1)C2 | nt | nt | nt | -2 | 7 | -6
Cc1ccc(N2CCN(C(=O)C(=O)c3ccc4c(c3)OCO4)CC2)cc1 | nt | nt | nt | 5 | 0 | nt
CCOC(=O)CN1C(=O)S/C(=C/c2cccc([N+](=O)[O-])c2O)C1=O | -8 | 56* | 32 | 19 | 0 | 36
C#CC(=O)N(c1cc(OC)ccc1OC)C(C(=O)NC1CCCC1)c1cccs1 (centres undefined) | 2 | 12 | 12 | 50* | -1 | 13
Cc1ccc(C(=O)N=c2sccn2C)cc1S(=O)(=O)N1CCOCC1 | -1 | -2 | 7 | 3 | -7 | -5
N#C/C(=N\Nc1ccccc1)C(N)=S | -6 | 15 | 22 | -15 | 8 | 12
SMILES | APJ agonist | CCR6 antag | APJ antag | EBI2 antag | HTR2A ag | CXCR6 block
COc1cc(-n2c(C)nc3ncn(-c4ccccc4)c3c2=O)cc(OC)c1OC | nt | nt | nt | -4 | -2 | -8
O=C(CCc1ccccn1)NC1CCCc2c1cnn2-c1ccc(F)cc1F (centres undefined) | -2 | 7 | 0 | -10 | -1 | -2
O=C(CCl)c1ccc2c(c1)CCN2C(=O)C1CCCCC1 | -1 | 53* | 31 | -8 | 6 | 31
O=C1[C@@H]2Cc3c([nH]c4ccccc34)C(c3cccc([N+](=O)[O-])c3)N2C(=O)CN1CCCO (some centres undefined) | -7 | 51* | 36 | 10 | -6 | 33
COc1ccc(C(=O)c2sc3nc(C)cc(-c4cccs4)c3c2N)cc1OC | nt | 12 | nt | 55* | 3 | -5
COc1ccc2cc(C(=O)/C=C/c3cc(OC)c(O)c(OC)c3)ccc2c1 | 0 | 29 | 1 | 30 | -4 | 16
